ChEMBL document CHEMBL4699593, “Identification of 2,4-Disubstituted Imidazopyridines as Hemozoin Formation Inhibitors with Fast-Killing Kinetics and In Vivo Efficacy in the Plasmodium falciparum NSG Mouse Model” (J Med Chem, 2020)
Active and inactive are the calls of the source. The rule behind the calls is not given here.

Experiments:
[1] = AUC (0 to t) in Balb/C mouse at 2 mg/kg, iv by LC-MS/MS analysis; type: ADME, organism-based; set-up: dose 2 mg/kg; conditions: in vivo
Summary of the method: (§1)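 Healthy Balb/c mice dosed i.v. or orally. Parameters come from non-compartmental analysis of compound concentration over time. […] Clearance is blood clearance (CL_b).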

[2] = Cmax in Plasmodium falciparum 3D70087/N9 infected NSG mouse at 15 mg/kg, po by LC-MS/MS analysis; type: ADME, organism-based; set-up: route oral, dose 15 mg/kg; conditions: in vivo
Summary of the method: (§2)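 Oral (PO) dosing of NSG (NODscidIL2Rγnull) mice infected with P. falciparum. Cmax and AUC0–24 are taken from the infected-mouse PK analysis and are also expressed divided by dose.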

[3] = Dose normalized Cmax in Plasmodium falciparum 3D70087/N9 infected NSG mouse at 50 mg/kg, po by LC-MS/MS analysis; type: ADME, organism-based; conditions: in vivo
Summary of the method: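 P. falciparum-infected NSG mice received escalating single oral doses of 1.5, 5, 15, 50 and 100 mg/kg.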

[4] = AUC (0 to t) in Balb/C mouse at 20 mg/kg, po by LC-MS/MS analysis; type: ADME, organism-based; set-up: dose 20 mg/kg; conditions: in vivo; summary of the method: as §1
[5] = Ratio of unbound average drug concentration in Balb/c mouse at 20 mg/kg, po measured at 24 hrs to IC50 for antiplasmodial activity against multidrug-sensitive Plasmodium falciparum NF54 asexual blood stage assessed as reduction in parasite growth after 72 hrs by LDH assay; type: organism-based; conditions: in vivo
[6] = tested on: Plasmodium falciparum; experiment: Antimalarial activity against asexual schizont stage of Plasmodium falciparum NF54 measured after 24 hrs by [3H]hypoxanthine incorporation assay; type: functional, organism-based
Summary of the method: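 Tested on a synchronized asexual blood-stage culture of P. falciparum, with IC50 determined separately for the ring and the schizont stage.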

[7] = AUC in Plasmodium falciparum infected NSG mouse at 62 mg/kg, po by LC-MS/MS analysis; type: ADME, organism-based; set-up: dose 62 mg/kg; conditions: in vivo
[8] = AUC (0 to 24 hrs) in Plasmodium falciparum 3D70087/N9 infected NSG mouse at 50 mg/kg, po by LC-MS/MS analysis; type: ADME, organism-based; set-up: time < 24 hr, route oral, dose 50 mg/kg; conditions: in vivo; summary of the method: as §2
[9] = tested on: Plasmodium falciparum; experiment: Antimalarial activity against Plasmodium falciparum 3D70087/N9 infected in NOD-SCID IL2Rgamma null mouse assessed as parasitemia at 100 mg/kg, po qd administered for 4 days measured on day 6 post-infection by microscopy based flow cytometry; type: functional, organism-based; conditions: time 4.0 day
[10] = Cmax in Balb/C mouse at 2 mg/kg, iv by LC-MS/MS analysis; type: ADME, organism-based; set-up: route intravenous, dose 2 mg/kg; conditions: in vivo; summary of the method: as §1
[11] = Dose normalized Cmax in Plasmodium falciparum 3D70087/N9 infected NSG mouse at 200 mg/kg, po by LC-MS/MS analysis; type: ADME, organism-based; conditions: in vivo; summary of the method: as §2
[12] = Lipophilicity, log D of compound at pH 7.4; type: physicochemical; conditions: buffer
[13] = Dose normalized AUC (0 to 24 hrs) in Plasmodium falciparum 3D70087/N9 infected NSG mouse at 50 mg/kg, po by LC-MS/MS analysis; type: ADME, organism-based; conditions: in vivo; summary of the method: as §2
[14] = tested on: Plasmodium falciparum; experiment: Antimalarial activity against asexual blood stage Plasmodium falciparum assessed as reduction in parasitemia by measuring lag time at 10 times IC50; type: functional
[15] = AUC (0 to 24 hrs) in Plasmodium falciparum 3D70087/N9 infected NSG mouse at 15 mg/kg, po by LC-MS/MS analysis; type: ADME, organism-based; set-up: time < 24 hr, route oral, dose 15 mg/kg; conditions: in vivo; summary of the method: as §2
[16] = tested on: Hemozoin; experiment: Inhibition of beta-hematin formation assessed as reduction in hemozoin formation incubated for 5 hrs by NP40 detergent-mediated assay
Summary of the method: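 Synthetic hemozoin (β-hematin) formation is driven by the detergent Nonidet P-40. Pyridine is then added to detect unreacted hematin. IC50 is derived from this read-out.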

[17] = tested on: Plasmodium berghei; experiment: Antiplasmodial activity against luciferase-expressing Plasmodium berghei sporozoites liver stage infected in human HepG2 cells expressing GFP-CD81 fusion protein incubated for 48 hrs by luciferase reporter gene based bioluminescence assay; type: functional, organism-based; conditions: HepG2, 48 h
Summary of the method: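 Liver-stage activity was measured in vitro with rodent P. berghei sporozoites. Values are the mean of 3 technical replicates from the luciferase assay; individual values varied less than 2×.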

[18] = tested on: Plasmodium falciparum; experiment: Antiplasmodial activity against multidrug-resistant asexual blood stage Plasmodium falciparum K1 strain assessed as reduction in parasite growth after 72 hrs by NBT reagent based LDH assay; type: functional, organism-based; conditions: K1, 72 h
Summary of the method: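 Asexual blood-stage K1 (multidrug-resistant) parasites were read out by the parasite lactate dehydrogenase (pLDH) assay. […] Most individual values varied less than 2× (maximum 3×).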

[19] = tested on: Plasmodium falciparum; experiment: Antiplasmodial activity against early ring-stage synchronized Plasmodium falciparum assessed as increase in free heme after 32 hrs by Giemsa-staining based haemocytometric counting method; type: functional, organism-based
Summary of the method: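 Whole-parasite cell fractionation assay run as a dose response. Free heme and hemozoin were measured intracellularly across increasing compound concentrations.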

[20] = tested on: Plasmodium falciparum; experiment: Antimalarial activity against Plasmodium falciparum 3D70087/N9 infected in NOD-SCID IL2Rgamma null mouse assessed as parasitemia at 50 mg/kg, po qd administered for 4 days measured on day 6 post-infection by microscopy based flow cytometry; type: functional, organism-based; conditions: time 4.0 day
Summary of the method: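 NSG mice were infected with P. falciparum and given oral compound once daily for 4 days at 50 mg/kg, starting three days after inoculation. Parasitemia was followed to day 6 post-infection against the limit of detection.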

[21] = Drug metabolism in mouse blood assessed as N-demethylation by LC-MS/MS analysis; type: ADME, tissue-based
[22] = Drug recovery in mouse urine by LC-MS/MS analysis; type: ADME, tissue-based; conditions: in vivo
[23] = Terminal half life in Balb/C mouse at 20 mg/kg, po by LC-MS/MS analysis; type: ADME, organism-based; conditions: in vivo, read-out: beta t1/2 (converted)
Summary of the method: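 Healthy Balb/c mice were given the compound i.v. or orally. Parameters come from non-compartmental analysis: AUC from 0 h to t_last, blood clearance, volume at steady state, terminal half-life, Tmax. Oral bioavailability F is derived from the i.v. and p.o. data.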

[24] = tested on: Plasmodium falciparum; experiment: Antiplasmodial activity against multidrug-sensitive asexual blood stage Plasmodium falciparum NF54 strain assessed as reduction in parasite growth after 72 hrs by NBT reagent based LDH assay; type: functional, organism-based; conditions: NF54, 72 h
[25] = Dose normalized Cmax in Plasmodium falciparum 3D70087/N9 infected NSG mouse at 1.5 mg/kg, po by LC-MS/MS analysis; type: ADME, organism-based; conditions: in vivo; summary of the method: as §2
[26] = Cmax in Plasmodium falciparum 3D70087/N9 infected NSG mouse at 200 mg/kg, po by LC-MS/MS analysis; type: ADME, organism-based; set-up: route oral, dose 200 mg/kg; conditions: in vivo; summary of the method: as §2
[27] = tested on: CHO; experiment: Cytotoxicity against CHO cells assessed as reduction in cell viability by MTT assay; type: cell-based, Cricetulus griseus; conditions: chinese hamster
Summary of the method: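 Cytotoxicity was measured in Chinese hamster ovary (CHO) cells and reported as CC50. The selectivity index is CC50 divided by NF54 IC50.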

[28] = Cmax in Plasmodium falciparum 3D70087/N9 infected NSG mouse at 1.5 mg/kg, po by LC-MS/MS analysis; type: ADME, organism-based; set-up: route oral, dose 1.5 mg/kg; conditions: in vivo; summary of the method: as §2
[29] = Cmax in Plasmodium falciparum 3D70087/N9 infected NSG mouse at 5 mg/kg, po by LC-MS/MS analysis; type: ADME, organism-based; set-up: route oral, dose 5 mg/kg; conditions: in vivo; summary of the method: as §2
[30] = tested on: hERG; experiment: Selectivity index, ratio of IC50 for inhibition of human ERG by patch clamp method to IC50 for antiplasmodial activity against multidrug-sensitive asexual blood stage Plasmodium falciparum NF54; type: toxicity; conditions: read-out: Ratio IC50

Work on `CN1CCN(CC2CCN(c3nccc4[nH]c(-c5cc(F)cc(F)c5)nc34)CC2)CC1` yielded an AUCt [1] of 2.42 µM·h, a Cmax [2] of 810 nM and a Cmax/dose [3] of 0.06 µM·kg/mg. It also gave an AUCt [4] of 20 µM·h, a Ratio [5] of 4.5 and an IC50 [6] of 0.06 µM. For the same compound, the AUC [7] was 58.3 µM·h, the AUC [8] was 2856 µM·min and the Activity [9] was “Below limit of detection”. The Cmax [10] was 600 nM, the Cmax/dose [11] was 0.06 µM·kg/mg and the logD [12] was 2.6. For the same compound, the AUC/dose [13] was 57 µM·kg·min/mg, the Time [14] was 0 h and the AUC [15] was 969 µM·min. For the same compound, the IC50 [16] was 24 µM, the IC50 [17] was 14 µM and the IC50 [18] was 0.041 µM. For the same compound, the Activity [19] was “inactive”, the Activity [20] was “Below limit of detection” and the Drug metabolism [21] was “Metabolite_Detected”. The Drug recovery [22] was “Active”, the half-life [23] was 32.7 h and the IC50 [24] was 0.023 µM. The Cmax/dose [25] was 0.03 µM·kg/mg, the Cmax [26] was 2840 nM and the CC50 [27] was 23 µM. It also gave a Cmax [28] of 40 nM, a Cmax [29] of 130 nM and a selectivity ratio [30] of over 1300.
